# Reference: PMC10842602 (Bioorganic & medicinal chemistry, 2023)
# Target: T1, WT human SLACK (Homo sapiens, UniProt Q5JUK3)
# T1 sequence (Q5JUK3 1-1235 isoform Q5JUK3-3): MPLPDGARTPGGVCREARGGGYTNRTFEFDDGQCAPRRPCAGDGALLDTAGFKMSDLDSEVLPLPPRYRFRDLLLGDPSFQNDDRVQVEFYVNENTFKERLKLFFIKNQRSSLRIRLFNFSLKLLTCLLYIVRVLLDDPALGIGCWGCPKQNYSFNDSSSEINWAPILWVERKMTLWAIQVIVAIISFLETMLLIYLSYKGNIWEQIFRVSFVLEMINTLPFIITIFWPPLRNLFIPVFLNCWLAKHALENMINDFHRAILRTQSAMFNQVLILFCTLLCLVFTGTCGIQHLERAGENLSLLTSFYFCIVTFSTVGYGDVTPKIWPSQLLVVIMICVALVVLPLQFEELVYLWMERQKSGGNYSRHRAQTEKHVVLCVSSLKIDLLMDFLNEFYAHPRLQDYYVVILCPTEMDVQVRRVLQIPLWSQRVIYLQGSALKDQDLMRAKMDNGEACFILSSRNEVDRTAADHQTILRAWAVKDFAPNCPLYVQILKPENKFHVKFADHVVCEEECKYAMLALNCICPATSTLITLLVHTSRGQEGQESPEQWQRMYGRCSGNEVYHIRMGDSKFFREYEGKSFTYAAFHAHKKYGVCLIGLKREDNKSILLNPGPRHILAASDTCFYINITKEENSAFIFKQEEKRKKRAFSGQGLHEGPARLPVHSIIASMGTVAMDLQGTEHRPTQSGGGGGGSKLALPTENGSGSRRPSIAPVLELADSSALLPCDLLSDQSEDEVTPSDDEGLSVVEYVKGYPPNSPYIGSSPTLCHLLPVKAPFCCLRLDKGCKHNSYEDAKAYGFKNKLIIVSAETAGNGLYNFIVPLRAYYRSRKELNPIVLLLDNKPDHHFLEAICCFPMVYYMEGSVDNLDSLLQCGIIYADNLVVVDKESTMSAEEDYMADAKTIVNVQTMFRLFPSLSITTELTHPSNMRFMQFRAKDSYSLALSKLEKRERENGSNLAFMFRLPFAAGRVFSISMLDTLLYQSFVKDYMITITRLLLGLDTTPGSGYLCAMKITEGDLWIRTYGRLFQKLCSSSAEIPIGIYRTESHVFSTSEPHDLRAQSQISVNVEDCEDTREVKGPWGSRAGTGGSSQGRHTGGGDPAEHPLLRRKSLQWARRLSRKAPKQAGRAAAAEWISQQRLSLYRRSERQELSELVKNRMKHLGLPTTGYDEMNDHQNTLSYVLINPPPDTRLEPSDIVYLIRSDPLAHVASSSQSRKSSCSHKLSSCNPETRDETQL
# Assay: Tl+ flux assay in HEK-293 cells stably expressing WT human SLACK
# Assay type: cell-based
# Conditions: for IC50 / EC50: CRC; for Mode: Tl+ flux, HEK-293 cells expressing WT SLACK
# How it was run: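 Stably transfected HEK-293 cells expressing wild-type human SLACK; thallium flux read-out. IC50 or EC50 taken from concentration-response curves, and each compound classed as inhibitor, activator or not active. Efficacy is the response amplitude at 30 μM test compound, as a percentage of the maximum response to a reference SLACK inhibitor (for inhibitors) or loxapine (for activators).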
# [1] = IC50 for compounds of mode Inh (also cells printed Inactive)
SMILES,IC50 / EC50 (EC50 for compounds of mode Act),IC50 / EC50 [1],Mode
"O=S(=O)(c1ccccc1F)N1CC(c2nc(-c3ccsc3)no2)C1 [Compound 11, 5-(1-((2-Fluorophenyl)sulfonyl)azetidin-3-yl)-3-(thiophen-3-yl)-1,2,4-oxadiazole]",4.8 µM,,
"O=S(=O)(c1cccc(F)c1)N1CC(c2nc(-c3ccsc3)no2)C1 [Compound 12, 5-(1-((3-Fluorophenyl)sulfonyl)azetidin-3-yl)-3-(thiophen-3-yl)-1,2,4-oxadiazole]",>10 µM,,
"O=S(=O)(c1ccc(F)cc1)N1CC(c2nc(-c3ccsc3)no2)C1 [Compound 13, 5-(1-((4-Fluorophenyl)sulfonyl)azetidin-3-yl)-3-(thiophen-3-yl)-1,2,4-oxadiazole]",,Inactive,Inactive
"O=S(=O)(c1ccccc1Cl)N1CC(c2nc(-c3ccsc3)no2)C1 [Compound 14, 5-(1-((2-Chlorophenyl)sulfonyl)azetidin-3-yl)-3-(thiophen-3-yl)-1,2,4-oxadiazole]",7.5 µM,,
"O=S(=O)(c1cccc(Cl)c1)N1CC(c2nc(-c3ccsc3)no2)C1 [Compound 15, 5-(1-((3-Chlorophenyl)sulfonyl)azetidin-3-yl)-3-(thiophen-3-yl)-1,2,4-oxadiazole]",,Inactive,Inactive
"O=S(=O)(c1ccc(Cl)cc1)N1CC(c2nc(-c3ccsc3)no2)C1 [Compound 16, 5-(1-((4-Chlorophenyl)sulfonyl)azetidin-3-yl)-3-(thiophen-3-yl)-1,2,4-oxadiazole]",,Inactive,Inactive
"O=S(=O)(c1ccccc1C(F)(F)F)N1CC(c2nc(-c3ccsc3)no2)C1 [Compound 17, 3-(Thiophen-3-yl)-5-(1-((2-(trifluoromethyl)phenyl)sulfonyl)azetidin-3-yl)-1,2,4-oxadiazole]",6.0 µM,,
"O=S(=O)(c1cccc(C(F)(F)F)c1)N1CC(c2nc(-c3ccsc3)no2)C1 [Compound 18, 3-(Thiophen-3-yl)-5-(1-((3-(trifluoromethyl)phenyl)sulfonyl)azetidin-3-yl)-1,2,4-oxadiazole]",6.2 µM,,
"O=S(=O)(c1ccc(C(F)(F)F)cc1)N1CC(c2nc(-c3ccsc3)no2)C1 [Compound 19, 3-(Thiophen-3-yl)-5-(1-((4-(trifluoromethyl)phenyl)sulfonyl)azetidin-3-yl)-1,2,4-oxadiazole]",,Inactive,Inactive
"Cc1cccc(S(=O)(=O)N2CC(c3nc(-c4ccsc4)no3)C2)c1 [Compound 21, 3-(Thiophen-3-yl)-5-(1-(m-tolylsulfonyl)azetidin-3-yl)-1,2,4-oxadiazole]",>10 µM,,
"Cc1ccc(S(=O)(=O)N2CC(c3nc(-c4ccsc4)no3)C2)cc1 [Compound 22, 3-(Thiophen-3-yl)-5-(1-tosylazetidin-3-yl)-1,2,4-oxadiazole]",,Inactive,Inactive
"COc1cccc(S(=O)(=O)N2CC(c3nc(-c4ccsc4)no3)C2)c1 [Compound 24, 5-(1-((3-Methoxyphenyl)sulfonyl)azetidin-3-yl)-3-(thiophen-3-yl)-1,2,4-oxadiazole]",,Inactive,Inactive
"CCCCOc1ccccc1S(=O)(=O)N1CC(c2nc(-c3ccsc3)no2)C1 [Compound 28, 5-(1-((2-Butoxyphenyl)sulfonyl)azetidin-3-yl)-3-(thiophen-3-yl)-1,2,4-oxadiazole]",,Inactive,Inactive
CCNc1ccccc1S(=O)(=O)N1CC(c2nc(-c3ccsc3)no2)C1 [Compound 29],,Inactive,Inactive
CCCc1ccccc1S(=O)(=O)N1CC(c2nc(-c3ccsc3)no2)C1 [Compound 30],,>10 µM,
CCOc1ccccc1CN1CC(c2nc(-c3ccsc3)no2)C1 [Compound 31],>10 µM,,
CCOc1ccccc1C(C)N1CC(c2nc(-c3ccsc3)no2)C1 (stereo not shown) [Compound 32],>10 µM,,
CCOc1ccccc1C(=O)N1CC(c2nc(-c3ccsc3)no2)C1 [Compound 33],>10 µM,,
CCOc1ccccc1CC(=O)N1CC(c2nc(-c3ccsc3)no2)C1 [Compound 34],>10 µM,,
CCOc1ccccc1NC(=O)N1CC(c2nc(-c3ccsc3)no2)C1 [Compound 35],>10 µM,,
CCOc1ccccc1OC(=O)N1CC(c2nc(-c3ccsc3)no2)C1 [Compound 36],>10 µM,,
"CCOc1ccccc1S(=O)(=O)N1CC(c2nc(-c3ccccc3)no2)C1 [Compound 40, 5-(1-((2-Ethoxyphenyl)sulfonyl)azetidin-3-yl)-3-phenyl-1,2,4-oxadiazole]",,>10 µM,
"CCOc1ccccc1S(=O)(=O)N1CC(c2nc(-c3ccccc3F)no2)C1 [Compound 41, 5-(1-((2-Ethoxyphenyl)sulfonyl)azetidin-3-yl)-3-(2-fluorophenyl)-1,2,4-oxadiazole]",,7.9 µM,
"CCOc1ccccc1S(=O)(=O)N1CC(c2nc(-c3cccc(F)c3)no2)C1 [Compound 42, 5-(1-((2-Ethoxyphenyl)sulfonyl)azetidin-3-yl)-3-(3-fluorophenyl)-1,2,4-oxadiazole]",,Inactive,Inactive
"CCOc1ccccc1S(=O)(=O)N1CC(c2nc(-c3ccccc3Cl)no2)C1 [Compound 44, 3-(2-Chlorophenyl)-5-(1-((2-ethoxyphenyl)sulfonyl)azetidin-3-yl)-1,2,4-oxadiazole]",,8.0 µM,
"CCOc1ccccc1S(=O)(=O)N1CC(c2nc(-c3cccc(Cl)c3)no2)C1 [Compound 45, 3-(3-Chlorophenyl)-5-(1-((2-ethoxyphenyl)sulfonyl)azetidin-3-yl)-1,2,4-oxadiazole]",,Inactive,Inactive
"CCOc1ccccc1S(=O)(=O)N1CC(c2nc(-c3ccc(Cl)cc3)no2)C1 [Compound 46, 3-(4-Chlorophenyl)-5-(1-((2-ethoxyphenyl)sulfonyl)azetidin-3-yl)-1,2,4-oxadiazole]",,11 µM,
"CCOc1ccccc1S(=O)(=O)N1CC(c2nc(-c3ccccc3C(F)(F)F)no2)C1 [Compound 47, 5-(1-((2-Ethoxyphenyl)sulfonyl)azetidin-3-yl)-3-(2-(trifluoromethyl)phenyl)-1,2,4-oxadiazole]",1.9 µM,,
"CCOc1ccccc1S(=O)(=O)N1CC(c2nc(-c3cccc(C(F)(F)F)c3)no2)C1 [Compound 48, 5-(1-((2-Ethoxyphenyl)sulfonyl)azetidin-3-yl)-3-(3-(trifluoromethyl)phenyl)-1,2,4-oxadiazole]",,11 µM,
"CCOc1ccccc1S(=O)(=O)N1CC(c2nc(-c3ccccc3C)no2)C1 [Compound 50, 5-(1-((2-Ethoxyphenyl)sulfonyl)azetidin-3-yl)-3-(o-tolyl)-1,2,4-oxadiazole]",>10 µM,,
